Laboratory results from ChEMBL document CHEMBL4004881, “Perfluorinated hydroxamic acids are potent and selective inhibitors of HDAC-like enzymes from Pseudomonas aeruginosa” (Bioorg Med Chem Lett, 2017).

Key:
[1] = Inhibition of Pseudomonas aeruginosa PA3774 using Boc-Lys(trifluoroacetyl)-AMC as substrate preincubated for 30 mins followed by substrate addition measured after 60 mins by trypsin-based fluorescence assay
Histone deacetylase 4 = Histone deacetylase 4 (Homo sapiens, UniProt P56524); experiment: Inhibition of human HDAC4 using Boc-Lys(trifluoroacetyl)-AMC as substrate preincubated for 30 mins followed by substrate addition measured after 60 mins by trypsin-based fluorescence assay
[2] = Inhibition of Pseudomonas aeruginosa PA1409 using Boc-Lys(trifluoroacetyl)-AMC as substrate preincubated for 30 mins followed by substrate addition measured after 60 mins by trypsin-based fluorescence assay
Histone deacetylase 5 = Histone deacetylase 5 (Homo sapiens, UniProt Q9UQL6); experiment: Inhibition of human HDAC5 using Boc-Lys(trifluoroacetyl)-AMC as substrate preincubated for 30 mins followed by substrate addition measured after 60 mins by trypsin-based fluorescence assay
[3] = Inhibition of Pseudomonas aeruginosa PA0321 using Boc-Lys(trifluoroacetyl)-AMC as substrate preincubated for 30 mins followed by substrate addition measured after 60 mins by trypsin-based fluorescence assay
[4] = Inhibition of Alcaligenes HDAH using Boc-Lys(trifluoroacetyl)-AMC as substrate preincubated for 30 mins followed by substrate addition measured after 60 mins by trypsin-based fluorescence assay
Method in brief: (§1)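 Bacterial HDAH activity was measured by a fluorogenic assay in which the deacetylated substrate is converted to fluorescent dye by trypsin. Ki was calculated via Cheng-Prusoff from IC50 values, which were fitted to dose-response curves spanning 10 ligand concentrations.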

[5] = Inhibition of Bordetella HDAH using Boc-Lys(trifluoroacetyl)-AMC as substrate preincubated for 30 mins followed by substrate addition measured after 60 mins by trypsin-based fluorescence assay; method in brief: as §1

Chain of Histone deacetylase 4 (P56524 whole entry): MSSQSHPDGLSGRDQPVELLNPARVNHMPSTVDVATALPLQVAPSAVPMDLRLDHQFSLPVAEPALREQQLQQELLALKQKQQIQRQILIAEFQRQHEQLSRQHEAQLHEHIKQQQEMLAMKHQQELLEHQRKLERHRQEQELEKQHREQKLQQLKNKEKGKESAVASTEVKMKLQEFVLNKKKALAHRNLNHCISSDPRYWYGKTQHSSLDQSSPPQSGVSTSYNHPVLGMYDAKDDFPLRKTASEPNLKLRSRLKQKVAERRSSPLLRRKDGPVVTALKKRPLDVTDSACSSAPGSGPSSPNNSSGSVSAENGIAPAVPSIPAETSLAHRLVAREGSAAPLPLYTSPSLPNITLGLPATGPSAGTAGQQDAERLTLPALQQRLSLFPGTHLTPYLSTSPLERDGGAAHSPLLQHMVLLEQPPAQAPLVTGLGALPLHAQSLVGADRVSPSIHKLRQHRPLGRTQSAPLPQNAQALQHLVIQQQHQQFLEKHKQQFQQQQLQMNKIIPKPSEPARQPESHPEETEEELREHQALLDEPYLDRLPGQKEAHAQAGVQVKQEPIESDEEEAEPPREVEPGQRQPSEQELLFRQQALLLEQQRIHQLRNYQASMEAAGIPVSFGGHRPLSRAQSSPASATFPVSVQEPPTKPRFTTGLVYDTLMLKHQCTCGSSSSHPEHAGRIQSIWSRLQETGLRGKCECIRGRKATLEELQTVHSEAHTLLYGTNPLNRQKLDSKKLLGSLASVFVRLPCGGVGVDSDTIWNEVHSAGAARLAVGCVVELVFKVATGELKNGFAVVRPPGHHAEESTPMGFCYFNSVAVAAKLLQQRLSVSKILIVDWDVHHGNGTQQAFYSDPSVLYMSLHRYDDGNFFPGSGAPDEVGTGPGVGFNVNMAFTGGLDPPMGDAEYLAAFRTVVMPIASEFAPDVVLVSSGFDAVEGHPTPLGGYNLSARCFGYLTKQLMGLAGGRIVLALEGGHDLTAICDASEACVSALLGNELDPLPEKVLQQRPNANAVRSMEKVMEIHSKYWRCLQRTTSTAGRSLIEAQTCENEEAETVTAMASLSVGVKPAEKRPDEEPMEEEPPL
Chain of Histone deacetylase 5 (Q9UQL6 whole entry): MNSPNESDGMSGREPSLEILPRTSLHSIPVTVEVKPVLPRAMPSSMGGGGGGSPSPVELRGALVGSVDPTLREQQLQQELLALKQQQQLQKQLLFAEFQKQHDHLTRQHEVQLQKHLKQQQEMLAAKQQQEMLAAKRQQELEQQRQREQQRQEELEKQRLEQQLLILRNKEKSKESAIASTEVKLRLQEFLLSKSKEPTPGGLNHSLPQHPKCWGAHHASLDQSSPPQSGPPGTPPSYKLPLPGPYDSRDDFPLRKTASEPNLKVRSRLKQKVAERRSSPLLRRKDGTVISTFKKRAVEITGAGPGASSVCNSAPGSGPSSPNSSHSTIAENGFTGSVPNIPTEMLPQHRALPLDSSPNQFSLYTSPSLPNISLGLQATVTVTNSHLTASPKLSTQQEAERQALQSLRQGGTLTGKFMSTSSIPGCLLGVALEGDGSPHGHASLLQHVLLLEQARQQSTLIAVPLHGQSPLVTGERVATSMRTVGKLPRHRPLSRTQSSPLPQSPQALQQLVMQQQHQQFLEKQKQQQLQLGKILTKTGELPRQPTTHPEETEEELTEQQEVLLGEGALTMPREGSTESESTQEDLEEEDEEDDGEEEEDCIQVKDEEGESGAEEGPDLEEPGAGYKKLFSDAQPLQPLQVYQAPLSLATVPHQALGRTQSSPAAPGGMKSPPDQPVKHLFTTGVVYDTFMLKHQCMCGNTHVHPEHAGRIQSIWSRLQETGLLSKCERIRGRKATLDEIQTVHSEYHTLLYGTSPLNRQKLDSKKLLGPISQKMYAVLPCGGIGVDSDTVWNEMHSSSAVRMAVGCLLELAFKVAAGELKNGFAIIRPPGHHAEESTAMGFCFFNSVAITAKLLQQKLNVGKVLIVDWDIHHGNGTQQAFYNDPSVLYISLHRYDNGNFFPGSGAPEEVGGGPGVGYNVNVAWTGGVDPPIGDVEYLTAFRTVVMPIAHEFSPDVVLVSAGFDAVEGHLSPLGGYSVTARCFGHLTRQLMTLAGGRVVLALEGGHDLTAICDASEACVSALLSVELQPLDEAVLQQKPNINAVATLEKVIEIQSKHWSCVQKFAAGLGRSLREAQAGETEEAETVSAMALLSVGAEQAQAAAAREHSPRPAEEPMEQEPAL

Compound | Ki [1] [nM] | Ki (Histone deacetylase 4) [µM] | Ki [2] [µM] | Ki (Histone deacetylase 5) [µM] | Ki [3] [µM] | Ki [4] [nM] | Ki [5] [nM]
O=C(NO)C(F)(F)C(F)(F)C(F)(F)C(F)(F)C(F)(F)C(F)(F)C(=O)Nc1ccccc1 | 22 | > 50 | 2.6 | 13 | 0.7 |  | 
Cc1ccc(NC(=O)C(F)(F)C(F)(F)C(F)(F)C(F)(F)C(F)(F)C(F)(F)C(=O)NO)cc1 | 190 | > 50 | 6.2 | > 50 | 2.3 |  | 
O=C(NO)C(F)(F)C(F)(F)C(F)(F)C(F)(F)C(F)(F)C(F)(F)C(=O)Nc1ccc(Cl)cc1 | 170 | > 50 | 5.7 | > 50 | 2.1 | 86 | 86
CC(=O)Nc1ccc(NC(=O)C(F)(F)C(F)(F)C(F)(F)C(F)(F)C(F)(F)C(F)(F)C(=O)NO)cc1 | 320 | > 50 | 7.6 | > 50 | 3.6 |  | 
N#Cc1ccc(NC(=O)C(F)(F)C(F)(F)C(F)(F)C(F)(F)C(F)(F)C(F)(F)C(=O)NO)cc1 | 320 | > 50 | 7.1 | > 50 | 2.8 |  | 
O=C(NO)C(F)(F)C(F)(F)C(F)(F)C(F)(F)C(F)(F)C(F)(F)C(=O)Nc1ccc(I)cc1 | 46 | > 50 | 4.1 | > 50 | 1.1 |  | 
O=C(NO)C(F)(F)C(F)(F)C(F)(F)C(F)(F)C(F)(F)C(F)(F)C(=O)Nc1ccc(-c2ccccc2)cc1 | 46 | > 50 | 3.1 | > 50 | 1.5 |  | 
CCc1cccc(NC(=O)C(F)(F)C(F)(F)C(F)(F)C(F)(F)C(F)(F)C(F)(F)C(=O)NO)c1 | 240 | > 50 | 6.7 | > 50 | 2.1 |  | 
O=C(NO)C(F)(F)C(F)(F)C(F)(F)C(F)(F)C(F)(F)C(F)(F)C(=O)Nc1ccc2ccc3cccc4ccc1c2c34 | 230 | > 50 | 16 | > 50 | 4.1 |  | 
O=C(NO)C(F)(F)C(F)(F)C(F)(F)C(F)(F)C(F)(F)C(F)(F)C(=O)Nc1nc(-c2ccccc2)cs1 | 12000 | > 50 | > 50 | > 50 | 8.5 |  | 
O=C(NO)C(F)(F)C(F)(F)C(F)(F)C(F)(F)C(F)(F)C(F)(F)C(=O)Nc1ccc(-c2cnnn2-c2ccccc2)cc1 | 3100 | > 50 | 15 | > 50 | 22 |  | 
O=C(NO)C(F)(F)C(F)(F)C(F)(F)C(F)(F)C(F)(F)C(F)(F)C(=O)Nc1cccc2ccccc12 | 350 | > 50 | 21 | > 50 | 7 |  | 
O=C(NO)C(F)(F)C(F)(F)C(F)(F)C(F)(F)C(F)(F)C(F)(F)C(=O)Nc1cccc(-c2ccccc2)c1 | 100 | > 50 | 4.4 | > 50 | 1.5 |  | 
O=C(NO)C(F)(F)C(F)(F)C(F)(F)C(F)(F)C(F)(F)C(F)(F)C(=O)Nc1ccc2ccccc2c1 | 530 | > 50 | 3.8 | > 50 | 1.2 |  | 
O=C(NO)C(F)(F)C(F)(F)C(F)(F)C(F)(F)C(F)(F)C(F)(F)C(=O)Nc1ccccc1-c1ccccc1 | 1100 | > 50 | 17 | > 50 | 12 |  | 
O=C(NO)C(F)(F)C(F)(F)C(F)(F)C(F)(F)C(F)(F)C(F)(F)C(=O)Nc1ccc2cc3ccccc3cc2c1 | 2000 | > 50 | > 50 | > 50 | 24 |  | 
O=C(NO)C(F)(F)C(F)(F)C(F)(F)C(F)(F)C(F)(F)C(F)(F)C(=O)Nc1cc2ccccc2c2ccccc12 | 250 | > 50 | 11 | > 50 | 6 |  | 
O=C(NO)C(F)(F)C(F)(F)C(F)(F)C(F)(F)C(F)(F)C(F)(F)C(=O)Nc1cccc2cc3ccccc3cc12 | 1100 | > 50 | 11 | > 50 | 9 |  | 
O=C(Nc1ccccc1)C(F)(F)C(F)(F)C(F)(F)C(F)(F)C(F)(F)C(F)(F)C(=O)Nc1ccccc1 | 10000 | > 50 | > 50 | > 50 | > 50 |  | 
O=C(NO)C(F)(F)C(F)(F)C(F)(F)C(F)(F)C(F)(F)C(F)(F)C(=O)Nc1cccc(-c2cn(-c3ccccc3)nn2)c1 | 2600 | > 50 | > 50 | > 50 | > 50 |  | 
